Source: the M2OR odorant receptor database
Positions count from the first letter of the chain named.

Experiments:
Details in all cases: stereoisomer not certain
OR2F1 (Homo sapiens) = molecular target: T1, OR2F1 (Homo sapiens) (UniProt Q13607)
T1 sequence (whole entry): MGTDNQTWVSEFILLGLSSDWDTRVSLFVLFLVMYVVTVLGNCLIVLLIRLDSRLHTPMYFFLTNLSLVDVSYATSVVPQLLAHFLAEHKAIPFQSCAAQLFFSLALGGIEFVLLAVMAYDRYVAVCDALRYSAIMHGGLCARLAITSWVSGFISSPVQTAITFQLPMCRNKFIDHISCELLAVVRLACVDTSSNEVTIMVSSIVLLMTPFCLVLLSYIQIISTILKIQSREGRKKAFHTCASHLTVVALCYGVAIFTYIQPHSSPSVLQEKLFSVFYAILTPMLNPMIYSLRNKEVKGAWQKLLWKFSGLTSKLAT
Outline: (§1)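 Transient luciferase assays in mammalian cell lines were common, though methods varied by source. The values come from published papers and their supplementary material, with extra details from the original authors when needed. Responsive refers to a measured signal the original authors judged statistically different from baseline, and non-responsive (inactive) to the remainder.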

OR2F2 (Homo sapiens) = molecular target: T2, OR2F2 (Homo sapiens) (UniProt O95006)
T2 sequence (whole entry): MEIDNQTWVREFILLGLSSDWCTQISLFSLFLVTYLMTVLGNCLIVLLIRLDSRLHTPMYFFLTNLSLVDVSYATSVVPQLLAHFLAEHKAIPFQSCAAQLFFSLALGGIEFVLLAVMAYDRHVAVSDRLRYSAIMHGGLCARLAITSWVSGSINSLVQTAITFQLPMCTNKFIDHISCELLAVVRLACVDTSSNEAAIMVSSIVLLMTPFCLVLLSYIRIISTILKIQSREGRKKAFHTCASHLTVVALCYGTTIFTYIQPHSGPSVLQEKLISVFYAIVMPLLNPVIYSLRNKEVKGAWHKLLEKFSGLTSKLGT
Outline: as §1

OR2G2 (Homo sapiens) = molecular target: T3, OR2G2 (Homo sapiens) (UniProt Q8NGZ5)
T3 sequence (whole entry): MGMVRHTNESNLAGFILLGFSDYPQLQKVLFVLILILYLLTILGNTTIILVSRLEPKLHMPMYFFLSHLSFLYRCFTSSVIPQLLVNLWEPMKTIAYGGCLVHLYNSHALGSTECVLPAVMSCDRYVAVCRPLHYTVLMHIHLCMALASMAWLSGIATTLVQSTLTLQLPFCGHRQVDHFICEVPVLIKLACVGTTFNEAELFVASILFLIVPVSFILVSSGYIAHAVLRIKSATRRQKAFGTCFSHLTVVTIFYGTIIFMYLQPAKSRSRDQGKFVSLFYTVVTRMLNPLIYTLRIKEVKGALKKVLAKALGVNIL
Outline: as §1

OR2G3 (Homo sapiens) = molecular target: T4, OR2G3 (Homo sapiens) (UniProt Q8NGZ4)
T4 sequence (whole entry): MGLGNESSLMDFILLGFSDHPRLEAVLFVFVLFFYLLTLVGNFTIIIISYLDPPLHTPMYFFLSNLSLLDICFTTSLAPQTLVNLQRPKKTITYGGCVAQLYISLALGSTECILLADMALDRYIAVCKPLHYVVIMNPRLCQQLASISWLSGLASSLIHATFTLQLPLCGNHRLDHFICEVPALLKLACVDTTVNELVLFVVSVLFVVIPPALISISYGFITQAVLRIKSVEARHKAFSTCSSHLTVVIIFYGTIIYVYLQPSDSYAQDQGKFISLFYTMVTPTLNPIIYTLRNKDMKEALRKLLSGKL
Outline: as §1

OR2G6 (Homo sapiens) = molecular target: T5, OR2G6 (Homo sapiens) (UniProt Q5TZ20)
T5 sequence (whole entry): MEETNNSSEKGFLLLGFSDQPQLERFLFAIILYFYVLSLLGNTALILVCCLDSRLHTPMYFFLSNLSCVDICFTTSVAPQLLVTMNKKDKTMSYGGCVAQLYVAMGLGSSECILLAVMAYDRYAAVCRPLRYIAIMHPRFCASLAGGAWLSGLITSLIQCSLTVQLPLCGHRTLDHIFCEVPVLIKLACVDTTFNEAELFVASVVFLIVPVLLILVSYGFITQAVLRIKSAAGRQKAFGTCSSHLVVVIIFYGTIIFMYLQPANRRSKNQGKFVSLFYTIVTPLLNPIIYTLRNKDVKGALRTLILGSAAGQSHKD
Outline: as §1

OR2H1 (Homo sapiens) = molecular target: T6, OR2H1 (Homo sapiens) (UniProt Q9GZK4)
T6 sequence (whole entry): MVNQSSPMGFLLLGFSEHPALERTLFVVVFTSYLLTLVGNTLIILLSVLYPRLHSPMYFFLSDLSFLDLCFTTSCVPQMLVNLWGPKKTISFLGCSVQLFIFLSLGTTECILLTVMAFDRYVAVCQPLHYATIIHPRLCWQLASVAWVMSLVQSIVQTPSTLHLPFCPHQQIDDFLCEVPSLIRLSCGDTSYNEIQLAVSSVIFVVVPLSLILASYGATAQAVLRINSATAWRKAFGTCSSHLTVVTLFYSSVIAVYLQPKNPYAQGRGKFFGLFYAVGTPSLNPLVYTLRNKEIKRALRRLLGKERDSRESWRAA
Outline: as §1

OR2H2 (Homo sapiens) = molecular target: T7, OR2H2 (Homo sapiens) (UniProt O95918)
T7 sequence (whole entry): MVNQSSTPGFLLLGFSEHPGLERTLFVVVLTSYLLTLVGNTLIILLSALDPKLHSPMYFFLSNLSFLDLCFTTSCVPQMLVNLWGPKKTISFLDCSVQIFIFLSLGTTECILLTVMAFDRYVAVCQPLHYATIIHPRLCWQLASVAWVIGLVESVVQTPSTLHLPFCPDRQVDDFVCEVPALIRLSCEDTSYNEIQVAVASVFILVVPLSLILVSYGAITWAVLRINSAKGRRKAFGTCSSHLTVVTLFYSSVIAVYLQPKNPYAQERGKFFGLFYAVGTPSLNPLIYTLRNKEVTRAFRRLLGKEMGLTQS
Outline: as §1

OR2J1 (Homo sapiens) = molecular target: T8, OR2J1 (Homo sapiens) (UniProt Q9GZK6)
T8 sequence (whole entry): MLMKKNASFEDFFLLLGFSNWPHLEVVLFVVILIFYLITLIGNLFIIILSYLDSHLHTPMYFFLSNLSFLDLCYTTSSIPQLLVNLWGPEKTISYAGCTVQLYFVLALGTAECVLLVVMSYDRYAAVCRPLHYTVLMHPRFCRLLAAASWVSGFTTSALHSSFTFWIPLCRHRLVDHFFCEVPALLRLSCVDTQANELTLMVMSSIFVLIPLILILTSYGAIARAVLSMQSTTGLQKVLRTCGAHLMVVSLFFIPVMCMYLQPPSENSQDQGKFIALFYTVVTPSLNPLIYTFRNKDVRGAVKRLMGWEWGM
Outline: as §1

OR2J2 (Homo sapiens) = molecular target: T9, OR2J2 (Homo sapiens) (UniProt O76002)
T9 sequence (whole entry): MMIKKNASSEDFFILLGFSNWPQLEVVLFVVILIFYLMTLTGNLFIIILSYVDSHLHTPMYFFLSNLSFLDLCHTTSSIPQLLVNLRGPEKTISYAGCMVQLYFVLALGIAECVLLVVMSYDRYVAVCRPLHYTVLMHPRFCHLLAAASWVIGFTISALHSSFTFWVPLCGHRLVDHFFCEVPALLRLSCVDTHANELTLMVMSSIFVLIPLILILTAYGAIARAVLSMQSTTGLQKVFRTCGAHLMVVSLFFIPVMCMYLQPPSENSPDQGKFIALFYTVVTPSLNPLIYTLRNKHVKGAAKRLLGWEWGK
Outline: as §1

OR2J3 (Homo sapiens) = molecular target: T10, OR2J3 (Homo sapiens) (UniProt O76001)
T10 sequence (whole entry): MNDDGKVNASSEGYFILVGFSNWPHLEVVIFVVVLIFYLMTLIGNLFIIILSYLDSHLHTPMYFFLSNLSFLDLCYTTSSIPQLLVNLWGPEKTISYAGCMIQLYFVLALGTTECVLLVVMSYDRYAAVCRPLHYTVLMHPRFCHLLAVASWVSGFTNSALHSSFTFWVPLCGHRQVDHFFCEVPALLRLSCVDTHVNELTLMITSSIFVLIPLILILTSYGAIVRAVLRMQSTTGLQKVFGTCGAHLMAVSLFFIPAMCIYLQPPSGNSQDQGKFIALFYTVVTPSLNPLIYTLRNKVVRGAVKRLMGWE
Outline: as §1

OR2K2 (Homo sapiens) = molecular target: T11, OR2K2 (Homo sapiens) (UniProt Q8NGT1)
T11 sequence (whole entry): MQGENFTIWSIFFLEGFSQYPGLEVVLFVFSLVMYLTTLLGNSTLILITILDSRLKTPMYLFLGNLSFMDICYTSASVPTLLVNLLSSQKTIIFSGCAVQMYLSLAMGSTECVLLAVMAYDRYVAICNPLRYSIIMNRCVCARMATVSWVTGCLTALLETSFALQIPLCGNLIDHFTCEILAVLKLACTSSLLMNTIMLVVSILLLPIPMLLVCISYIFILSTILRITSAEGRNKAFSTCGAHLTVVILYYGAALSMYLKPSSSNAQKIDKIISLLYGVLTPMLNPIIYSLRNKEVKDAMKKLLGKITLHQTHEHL
Outline: as §1

OR2G2 L167P R236G = system: T12, OR2G2 L167P R236G
T12 sequence (whole entry): T3 sequence (whole entry) with L167P, R236G
Outline: as §1

OR2G3 I289V = system: T13, OR2G3 I289V
T13 sequence (whole entry): T4 sequence (whole entry) with I289V
Outline: as §1

OR2H2 = system: T14, OR2H2
T14 sequence (whole entry): T7 sequence (whole entry) with L30F, A48V
Outline: as §1

OR2J1 L14I V182A = system: T15, OR2J1 L14I V182A
T15 sequence (whole entry): T8 sequence (whole entry) with L14I, V182A
Outline: as §1

OR2J2 = system: T16, OR2J2
T16 sequence (whole entry): T9 sequence (whole entry) with H74Y, A111T, A146V, A218T
Outline: as §1

OR2J3 = system: T17, OR2J3
T17 sequence (whole entry): T10 sequence (whole entry) with V228I, I261M
Outline: as §1

OR2F1 = system: OR2F1
Chain of OR2F1 (as listed by the source): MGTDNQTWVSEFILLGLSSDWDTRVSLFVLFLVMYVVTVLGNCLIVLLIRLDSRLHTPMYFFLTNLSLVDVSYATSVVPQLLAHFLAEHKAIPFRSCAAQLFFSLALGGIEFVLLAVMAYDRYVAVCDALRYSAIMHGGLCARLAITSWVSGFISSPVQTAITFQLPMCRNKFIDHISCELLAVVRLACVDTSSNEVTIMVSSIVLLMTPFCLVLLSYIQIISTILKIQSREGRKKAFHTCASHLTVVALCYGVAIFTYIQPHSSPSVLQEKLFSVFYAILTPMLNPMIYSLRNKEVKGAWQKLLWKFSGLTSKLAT
Outline: as §1

Measured: odorant receptor agonist call

CCC(S)C(C)CO (stereo not drawn)
not listed: OR2G2 L167P R236G | OR2G3 I289V | OR2H2 | OR2J1 L14I V182A | OR2J2 | OR2J3 | OR2F1
inactive: all other assays above

CCC1OC(=O)C(O)=C1C (stereo not drawn)
not listed: OR2J2 (Homo sapiens) | OR2F1
inactive: all other assays above

CC1=C(O)C(=O)OC1C (stereo not drawn)
not listed: OR2J2 (Homo sapiens) | OR2F1
inactive: all other assays above

O=C([O-])C[SH2+]
inactive: OR2F1

CCCCC(S)C(C)CO (stereo not drawn)
not listed: OR2G2 L167P R236G | OR2G3 I289V | OR2H2 | OR2J1 L14I V182A | OR2J2 | OR2J3 | OR2F1
inactive: all other assays above

Cc1occc(=O)c1OC(=O)C(C)C
active: OR2G2 (Homo sapiens)

CCC1OC(C)=C(O)C1=O (stereo not drawn)
not listed: OR2J2 (Homo sapiens) | OR2F1
inactive: all other assays above

CCCCCC1C(=O)CCC1CC(=O)OC (stereo not drawn)
inactive: OR2G2 (Homo sapiens)
